Test results taken from ChEMBL document CHEMBL2163270, “Design and in vitro activities of N-alkyl-N-[(8-R-2,2-dimethyl-2H-chromen-6-yl)methyl]heteroarylsulfonamides, novel, small-molecule hypoxia inducible factor-1 pathway inhibitors and anticancer agents” (J Med Chem, 2012).
In brackets after ≈: the same amount, converted by molar mass. Activity calls are given as the source filed them. The rule behind the calls is not given here.

Tests used:
[1] = biological target: Histone acetyltransferase p300 (Homo sapiens) (UniProt Q09472); experiment: Inhibition of P300 CH1 domain-mediated HIF1 transcriptional activity in human LN229-V6R cells assessed as reduction in luciferase activity incubated for 1 hr under normoxia followed by 24 hrs under hypoxia by reporter gene assay; format: cell-based
Chain of Histone acetyltransferase p300 (Homo sapiens) (Q09472 whole entry, the tested form may be a part): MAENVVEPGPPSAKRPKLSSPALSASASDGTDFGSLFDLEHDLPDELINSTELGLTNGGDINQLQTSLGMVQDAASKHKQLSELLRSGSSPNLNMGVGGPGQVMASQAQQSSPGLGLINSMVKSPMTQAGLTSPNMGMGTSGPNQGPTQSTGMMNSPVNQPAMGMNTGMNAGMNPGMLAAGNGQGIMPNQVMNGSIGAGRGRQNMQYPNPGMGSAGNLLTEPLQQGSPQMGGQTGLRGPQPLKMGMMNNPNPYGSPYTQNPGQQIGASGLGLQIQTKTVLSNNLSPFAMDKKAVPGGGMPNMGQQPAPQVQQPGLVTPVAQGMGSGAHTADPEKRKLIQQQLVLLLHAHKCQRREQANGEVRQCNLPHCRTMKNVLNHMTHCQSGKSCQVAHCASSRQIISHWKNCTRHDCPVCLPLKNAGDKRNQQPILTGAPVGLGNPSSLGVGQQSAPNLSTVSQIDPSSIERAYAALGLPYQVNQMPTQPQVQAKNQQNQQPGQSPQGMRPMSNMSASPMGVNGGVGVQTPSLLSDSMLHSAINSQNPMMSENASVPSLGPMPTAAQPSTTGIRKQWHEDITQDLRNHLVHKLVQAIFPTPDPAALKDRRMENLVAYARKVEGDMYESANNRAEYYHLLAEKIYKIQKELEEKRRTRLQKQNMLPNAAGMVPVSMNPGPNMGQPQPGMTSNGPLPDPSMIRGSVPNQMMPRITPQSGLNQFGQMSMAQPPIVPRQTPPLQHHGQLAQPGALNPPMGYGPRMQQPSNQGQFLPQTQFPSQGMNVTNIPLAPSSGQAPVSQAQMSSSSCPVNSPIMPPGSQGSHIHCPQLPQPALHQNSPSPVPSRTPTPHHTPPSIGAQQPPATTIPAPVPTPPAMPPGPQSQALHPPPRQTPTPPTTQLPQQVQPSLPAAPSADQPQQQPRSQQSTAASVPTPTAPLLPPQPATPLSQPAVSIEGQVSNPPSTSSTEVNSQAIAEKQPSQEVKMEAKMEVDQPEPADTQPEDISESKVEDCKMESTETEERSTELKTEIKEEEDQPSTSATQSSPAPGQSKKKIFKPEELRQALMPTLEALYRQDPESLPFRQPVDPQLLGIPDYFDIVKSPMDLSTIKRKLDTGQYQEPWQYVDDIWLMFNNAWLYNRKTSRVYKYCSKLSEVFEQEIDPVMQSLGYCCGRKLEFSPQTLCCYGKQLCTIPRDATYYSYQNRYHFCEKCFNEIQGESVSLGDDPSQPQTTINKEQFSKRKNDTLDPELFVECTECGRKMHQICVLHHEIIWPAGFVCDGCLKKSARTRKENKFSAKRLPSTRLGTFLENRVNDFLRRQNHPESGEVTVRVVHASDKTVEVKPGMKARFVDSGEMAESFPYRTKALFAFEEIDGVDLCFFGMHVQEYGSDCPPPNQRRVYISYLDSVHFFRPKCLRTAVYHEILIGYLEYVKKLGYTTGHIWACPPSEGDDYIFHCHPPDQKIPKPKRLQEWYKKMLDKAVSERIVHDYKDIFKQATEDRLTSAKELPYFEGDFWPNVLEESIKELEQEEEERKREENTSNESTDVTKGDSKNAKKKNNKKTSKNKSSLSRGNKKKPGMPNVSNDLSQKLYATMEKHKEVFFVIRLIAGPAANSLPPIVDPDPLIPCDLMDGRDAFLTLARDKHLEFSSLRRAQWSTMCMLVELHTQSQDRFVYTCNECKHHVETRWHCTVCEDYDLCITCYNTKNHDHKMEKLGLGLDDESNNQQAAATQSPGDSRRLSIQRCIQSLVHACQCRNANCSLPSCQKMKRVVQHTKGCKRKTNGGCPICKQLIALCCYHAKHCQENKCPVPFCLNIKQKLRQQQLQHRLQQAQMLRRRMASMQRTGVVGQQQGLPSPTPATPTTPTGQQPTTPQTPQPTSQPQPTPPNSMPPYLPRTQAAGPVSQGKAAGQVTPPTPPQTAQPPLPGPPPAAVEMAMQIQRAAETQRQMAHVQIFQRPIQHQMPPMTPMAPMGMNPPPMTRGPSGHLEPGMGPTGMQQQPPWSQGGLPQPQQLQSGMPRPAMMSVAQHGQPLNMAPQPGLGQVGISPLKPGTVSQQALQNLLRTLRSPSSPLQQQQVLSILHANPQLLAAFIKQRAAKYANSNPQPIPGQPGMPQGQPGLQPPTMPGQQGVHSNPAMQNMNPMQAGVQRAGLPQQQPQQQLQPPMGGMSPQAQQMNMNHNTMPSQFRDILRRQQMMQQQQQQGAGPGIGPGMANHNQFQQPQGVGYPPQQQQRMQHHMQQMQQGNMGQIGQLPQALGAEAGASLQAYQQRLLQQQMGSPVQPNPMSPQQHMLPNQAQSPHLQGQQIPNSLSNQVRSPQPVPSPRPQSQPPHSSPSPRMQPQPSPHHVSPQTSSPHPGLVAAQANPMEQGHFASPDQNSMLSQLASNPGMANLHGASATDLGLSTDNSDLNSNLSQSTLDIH
How it was run: (§1)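 LN229-V6R cells carry a stably integrated hypoxia/HIF-inducible luciferase reporter. 3 × 10⁴ cells/well in DMEM with 10% serum, 24 h normoxia. Compound at 2.5, 5.0 or 10.0 μM in 1% DMSO, 1 h at 37 °C, then 24 h at 1% O2. Lysates mixed with luciferase substrate and read by luminometry, expressed as % of untreated control. Triplicates.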

LN-229 = experiment: Inhibition of luciferase activity in human LN229-Lux cells at 2.5 to 10 uM incubated for 1 hr under normoxia followed by 24 hrs under hypoxia by reporter gene assay; format: functional, cell-based
[2] = 1-Octanol-phosphate buffer distribution coefficient, log P of the compound at pH 7.4 by HPLC analysis; format: physicochemical
How it was run: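 Eluent methanol:water:triethylamine 70:30:0.1 at 2 mL/min, UV 254/280 nm. Calibrated with aniline, benzene, toluene and chlorobenzene plus two shake-flask-measured reference sulfonamides.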

[3] = biological target: Histone acetyltransferase p300 (Homo sapiens) (UniProt Q09472); experiment: Inhibition of P300 CH1 domain-mediated HIF1 transcriptional activity in human LN229-V6R cells assessed as remaining activity at 2.5 uM incubated for 1 hr under normoxia followed by 24 hrs under hypoxia by luciferase reporter gene assay; format: cell-based; how it was run: as §1
[4] = Cytotoxicity against human LN229 cells transfected with V6R incubated for 14 days under normoxic condition by clonogenecity assay; format: functional, cell-based; details: LN-229, 336 h
[5] = Cytotoxicity against human LN229 cells transfected with V6R incubated for 1 hr under normoxic condition followed by 14 days under hypoxic condition by clonogenecity assay; format: functional, cell-based; details: LN-229
[6] = Cytotoxicity against human HFF1 cells incubated for 14 days under normoxic condition by clonogenecity assay; format: cell-based; details: HFF-1, 336 h
How it was run: (§2)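 Clonogenic assay in LN229 glioma or HFF-1 immortalized fibroblasts seeded at 200 or 1,000 cells/well and allowed to adhere 16 h under normoxia. Compound at 6.25-100 μM final, 1% DMSO. Plates held 1 h under normoxia, then 14 days at 21% or 1% O2. Colonies stained with 0.9% crystal violet and counted. IC50 from exponential/polynomial fit (R² ≥ 0.8).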

[7] = Cytotoxicity against human HFF1 cells incubated for 1 hr under normoxic condition followed by 14 days under hypoxic condition by clonogenecity assay; format: cell-based; details: HFF-1; how it was run: as §2
[8] = biological target: Histone acetyltransferase p300 (Homo sapiens) (UniProt Q09472); experiment: Inhibition of P300 CH1 domain-mediated HIFalpha protein expression in human LN229-V6R cells incubated for 1 hr under normoxia followed by 24 hrs under hypoxia by Western blot analysis; format: cell-based
How it was run: (§3)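 LN229-V6R cells, 2 × 10⁵ per 35 mm dish, grown 24 h under normoxia. Compound at 3-100 μM in 1% DMSO, 1 h normoxia, then 24 h at 1% O2. Lysed in SDS loading buffer and resolved on a 4-12.5% gradient gel. Immunoblotted for HIF-1α (1:500) with β-actin (1:3,000), HRP secondaries, ECL detection. Repeated at least twice.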

[9] = biological target: Histone acetyltransferase p300 (Homo sapiens) (UniProt Q09472); experiment: Inhibition of P300 CH1 domain-mediated HIF1 transcriptional activity in human LN229-V6R cells assessed as reduction in luciferase activity at 10 uM incubated for 1 hr under normoxia followed by 24 hrs under hypoxia by reporter gene assay; format: cell-based; how it was run: as §1
[10] = 1-Octanol-phosphate buffer distribution coefficient, log P of the compound at pH 7.4 after 15 mins by shake flask method; format: physicochemical
How it was run: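 Shake-flask partition per OECD 107: 1-octanol and 0.2 M phosphate buffer pH 7.4 mutually presaturated by 24 h stirring at room temperature. 1-2 mg compound dissolved in 2 mL buffer-saturated octanol plus 2 mL octanol-saturated buffer, run in duplicate. Aqueous layer quantified by HPLC at 254 nm against standard curves.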

Liver = experiment: Half life in mouse liver homogenate by HPLC analysis at pH 7.4; format: ADME, tissue-based; details: in vitro
How it was run: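 Mouse liver homogenate in PBS pH 7.4 (1:2 w/v) incubated with 20 μM compound at 37 °C with shaking. Timed samples extracted with acetonitrile and analysed by C8 HPLC-PDA with 2 μM α-naphthoflavone internal standard, linear range 1-50 μM. Triplicates.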

[11] = Drug metabolism in mouse plasma after 24 hrs by HPLC analysis; format: ADME, cell-free; details: read-out: Drug metabolism
How it was run: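 Compound at 20 μM incubated in fresh mouse plasma at 37 °C with shaking for 24 h. Samples extracted with acetonitrile, dried and reconstituted. Quantified by C8 reverse-phase HPLC with photodiode-array detection, 2 μM α-naphthoflavone internal standard, standard curves 1-50 μM. Triplicates.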

[12] = Cytotoxicity against human LN229 cells transfected with V6R incubated for 3 days under normoxic condition by SRB assay; format: functional, cell-based; details: LN-229, 72 h
How it was run: (§4)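 SRB growth assay: LN229-V6R, 2 × 10³ cells/well, attached 24 h under normoxia. Dosed at 3-100 μM in 1% DMSO, 1 h normoxia, then normoxia or hypoxia for 3 days. Cold 10% TCA fixation, 0.04% SRB stain, dye solubilized in 10 mM Tris pH 10, OD 564 nm. Quadruplicate or sextuplicate wells, two independent experiments; IC50 by curve fit.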

[13] = Cytotoxicity against human LN229 cells transfected with V6R incubated for 1 hr under normoxic condition followed by 3 days under hypoxic condition by SRB assay; format: functional, cell-based; details: LN-229; how it was run: as §4
[14] = biological target: Histone acetyltransferase p300 (Homo sapiens) (UniProt Q09472); experiment: Inhibition of P300 CH1 domain-mediated HIFalpha protein expression in human LN229-V6R cells at 3 to 50 uM incubated for 1 hr under normoxia followed by 24 hrs under hypoxia by Western blot analysis; format: cell-based; how it was run: as §3
[15] = biological target: Histone acetyltransferase p300 (Homo sapiens) (UniProt Q09472); experiment: Inhibition of P300 CH1 domain-mediated HIFalpha protein expression in human LN229-V6R cells at 100 uM incubated for 1 hr under normoxia followed by 24 hrs under hypoxia by Western blot analysis; format: cell-based; how it was run: as §3
[16] = Aqueous solubility of the compound at pH 7.4 after 90 mins by laser nephelometric analysis; format: physicochemical; details: aqueous medium
How it was run: (§5)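 DMSO stocks (30 mg/mL) serially diluted, then diluted into phosphate-buffered saline at pH 7.4, 5.0 or 3.0. Final drug concentrations were 1.5–300 μg/mL with 1% DMSO. Incubated 90 min at ambient temperature, and laser nephelometry located the onset of precipitation. An internal control was included.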

[17] = Aqueous solubility of the compound at pH 5 after 90 mins by laser nephelometric analysis; format: physicochemical; details: aqueous medium; how it was run: as §5
[18] = Aqueous solubility of the compound at pH 3 after 90 mins by laser nephelometric analysis; format: physicochemical; details: aqueous medium; how it was run: as §5
[19] = Aqueous solubility of the compound; format: physicochemical; details: aqueous medium
How it was run: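 Saturated suspension (1–2 mg in 2 mL distilled water) sonicated 30 min at room temperature, centrifuged 1,500 g, 20 °C, 5 min, then filtered through 0.2 μm PTFE. Filtrate quantified by HPLC-UV at 254 nm against standard curves. Three independent experiments, values averaged.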

[20] = biological target: Histone acetyltransferase p300 (Homo sapiens) (UniProt Q09472); experiment: Inhibition of P300 CH1 domain-mediated HIF1 transcriptional activity in human LN229-V6R cells assessed as reduction in luciferase activity at 2.5 to 10 uM incubated for 1 hr under normoxia followed by 24 hrs under hypoxia by reporter gene assay; format: cell-based
How it was run: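 LN229-V6R cells carrying a stably integrated hypoxia/HIF-inducible luciferase reporter were seeded at 3 × 10⁴/well in DMEM with 10% serum and grown 24 h under normoxia. Compound was added at 2.5, 5.0 or 10.0 μM in 1% DMSO. Cells were held 1 h at 37 °C, then 24 h under hypoxia (1% O₂). Luciferase was read in lysates as percent of untreated control, in triplicate.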

CC(C)CN(Cc1ccc2c(c1)C=CC(C)(C)O2)S(=O)(=O)c1nccs1
inhibition [1]: Dose-dependent effect | inhibition (LN-229): inactive | logD [2]: 4.4 | Activity [3]: 78%

CC(C)CN(Cc1ccc2c(c1)C=CC(C)(C)O2)S(=O)(=O)c1ccccn1
inhibition [1]: Dose-dependent effect | inhibition (LN-229): inactive | logD [2]: 4.1 | Activity [3]: 85%

CC1(C)C=Cc2cc(CN(C3CCC3)S(=O)(=O)c3ccccn3)ccc2O1
inhibition [1]: Dose-dependent effect | inhibition (LN-229): inactive | logD [2]: 3 | Activity [3]: 53%

COc1cc(CN(C(C)C)S(=O)(=O)c2ccccn2)cc2c1OC(C)(C)C=C2
IC50 [4]: 69 µM | IC50 [5]: > 100 µM | IC50 [6]: 55 µM | IC50 [7]: > 100 µM | inhibition [1]: Dose-dependent effect | inhibition (LN-229): inactive | inhibition [8]: Dose-dependent effect | inhibition [9]: > 60% | logD at 0.25 h [10]: 1.3 | t1/2 (Liver): 15 h | Activity [3]: 61% | metabolised at 24 h [11]: < 1% | IC50 [12]: 73 µM | IC50 [13]: 146 µM

CC(C)CN(Cc1ccc2c(c1)C=CC(C)(C)O2)S(=O)(=O)c1ccncc1
inhibition [1]: Dose-dependent effect | inhibition (LN-229): inactive | logD [2]: 3.6 | Activity [3]: 63%

CC(C)N(Cc1ccc2c(c1)C=CC(C)(C)O2)S(=O)(=O)c1ccccn1
IC50 [4]: 82 µM | IC50 [5]: 134 µM | IC50 [6]: 62 µM | IC50 [7]: 93 µM | inhibition [1]: Dose-dependent effect | inhibition (LN-229): inactive | inhibition [14]: inactive | inhibition [15]: Active | inhibition [9]: 60% | logD at 0.25 h [10]: 2 | solubility kinetic at 1.5 h [16]: < 15 µg/mL | solubility kinetic at 1.5 h [17]: 16 µg/mL (≈ 43 µM) | solubility kinetic at 1.5 h [18]: 17 µg/mL (≈ 45.6 µM) | t1/2 (Liver): 20 h | Activity [3]: 55% | metabolised at 24 h [11]: < 1% | IC50 [12]: 100 µM | IC50 [13]: 126 µM

CC(C)CN(Cc1cc(O)c2c(c1)C=CC(C)(C)O2)S(=O)(=O)c1ccncc1
IC50 [4]: 23 µM | IC50 [5]: 30 µM | IC50 [6]: 22 µM | IC50 [7]: 40 µM | inhibition [1]: Dose-dependent effect | inhibition (LN-229): inactive | inhibition [8]: Dose-dependent effect | inhibition [9]: > 60% | logD [2]: 1.2 | Activity [3]: 59% | metabolised at 24 h [11]: < 1% | IC50 [12]: 92 µM | IC50 [13]: 113 µM

CC1(C)C=Cc2cc(CN(C3CC3)S(=O)(=O)c3ccccn3)ccc2O1
inhibition [1]: Dose-dependent effect | inhibition (LN-229): inactive | logD [2]: 3 | Activity [3]: 71%

CC(C)CN(Cc1ccc2c(c1)C=CC(C)(C)O2)S(=O)(=O)c1nccn1C
inhibition [1]: Dose-dependent effect | inhibition (LN-229): inactive | logD [2]: 3.1 | Activity [3]: 74%

CO[C@H]1/C=C\C=C(/C)C(=O)NC2=CC(=O)C(NCCN(C)C)=C(C[C@@H](C)C[C@H](OC)[C@H](O)[C@@H](C)/C=C(\C)[C@@H]1OC(N)=O)C2=O (stereo in doubt)
inhibition (LN-229): Active

CC1(C)C=Cc2cc(CN(CC3CC3)S(=O)(=O)c3ccccn3)ccc2O1
inhibition [1]: Dose-dependent effect | inhibition (LN-229): inactive | logD [2]: 3.1 | t1/2 (Liver): 13 h | Activity [3]: 49% | metabolised at 24 h [11]: < 1%

CC1(C)C=Cc2cc(CN(C3CCCC3)S(=O)(=O)c3ccccn3)ccc2O1
inhibition [1]: Dose-dependent effect | inhibition (LN-229): inactive | logD [2]: 3.8 | Activity [3]: 60%

CC(C)CN(Cc1cc(O)c2c(c1)C=CC(C)(C)O2)S(=O)(=O)c1ccccn1
inhibition [1]: Dose-dependent effect | inhibition (LN-229): inactive | logD [2]: 1.3 | t1/2 (Liver): 15 h | Activity [3]: 43%

COc1ccc(S(=O)(=O)N(Cc2ccc3c(c2)C=CC(C)(C)O3)c2ccccc2)cc1OC
solubility [19]: 9 nM (≈ 4.19 ng/mL) | inhibition [20]: Active | inhibition (LN-229): inactive | logD [2]: 3.7 | solubility kinetic at 1.5 h [16]: < 15 µg/mL | solubility kinetic at 1.5 h [17]: < 15 µg/mL | solubility kinetic at 1.5 h [18]: < 15 µg/mL | t1/2 (Liver): 11 h | Activity [3]: 28% | metabolised at 24 h [11]: < 1%
